Data taken from ChEMBL document CHEMBL1122439 (J Med Chem, 1983).
The source made the active and inactive calls. The rule behind the calls is not given here.

Key:
Histamine H2 receptor = Histamine H2 receptor (Cavia porcellus, UniProt P47747); experiment: Evaluated in vitro for Histamine H2 receptor inhibition using the dimaprit stimulated chronotropic response of the guinea pig atrium; type: tissue-based, Cardiac atrium
In short: (§1)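 Isolated guinea pig atria; chronotropic response to rising concentrations of H2 agonist dimaprit (10⁻⁷–10⁻⁴ M) in presence of test agent; three to four atria per test concentration; -log K_I = log(ED50 dose ratio − 1) − log(drug dose).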

Canis familiaris [1] = experiment: % Inhibition of acid output in dogs at a dose of 5.0 mg/kg administered intravenously; type: functional; conditions: Canis lupus familiaris, route intravenous
In short: (§2)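 Dogs with chronic gastric fistula; gastric acid secretion evoked by maximal stimulating histamine dose (64 μg/kg, sc). Test agent given intravenously, or intragastrically via fistula for peroral dosing; percent inhibition of acid output recorded at the stated single dose.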

[2] = biological target: Histamine H2 receptor (Cavia porcellus) (UniProt P47747); experiment: Evaluated in vitro for Histamine H2 receptor inhibition using the dimaprit stimulated chronotropic response of the guinea pig atrium; inact means inactive at 8 x 10 -8 M; type: tissue-based; conditions: Cardiac atrium, in the assay text read “8 x 10 -5 M” for “8 x 10 -8 M”; in short: as §1
Histamine H2 receptor (Cavia porcellus), sequence (P47747 whole entry): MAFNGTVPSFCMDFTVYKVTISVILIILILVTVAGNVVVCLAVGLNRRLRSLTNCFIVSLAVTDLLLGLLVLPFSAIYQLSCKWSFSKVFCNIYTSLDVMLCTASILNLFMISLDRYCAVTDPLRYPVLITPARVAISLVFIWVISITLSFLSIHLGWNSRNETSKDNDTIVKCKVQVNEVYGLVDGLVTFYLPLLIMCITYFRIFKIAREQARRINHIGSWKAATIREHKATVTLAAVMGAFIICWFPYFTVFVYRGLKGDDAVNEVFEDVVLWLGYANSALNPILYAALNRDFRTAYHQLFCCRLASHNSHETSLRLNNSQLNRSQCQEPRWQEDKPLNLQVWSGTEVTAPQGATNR

Canis familiaris [3] = experiment: Effective dose administarted intravenously required for 50 % inhibition of acid output in dogs; value may range from 0.01-0.02; type: functional; conditions: Canis lupus familiaris, iv
Canis familiaris [4] = experiment: % Inhibition of acid output in dogs at a dose of 10 mg/kg administered perorally; type: functional; conditions: Canis lupus familiaris, route oral; in short: as §2
Canis familiaris [5] = experiment: % Inhibition of acid output in dogs at a dose of 0.03 mg/kg administered intravenously; type: functional; conditions: Canis lupus familiaris, route intravenous; in short: as §2
[6] = pKa of heterocyclic component measured as proton gained; type: physicochemical
In short: (§3)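 Potentiometric titration in water with glass electrodes; heterocycle pKa taken as proton gained, urea-component pKa as proton lost; method upper limit pKa 11.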

Canis familiaris [7] = experiment: Effective dose administarted perorally required for 50 % inhibition of acid output in dogs; type: functional; conditions: Canis lupus familiaris, po
Canis familiaris [8] = experiment: Effective dose administarted intravenously required for 50 % inhibition of acid output in dogs; value may range from 0.15-0.18; type: functional; conditions: Canis lupus familiaris, iv
Canis familiaris [9] = experiment: % Inhibition of acid output in dogs at a dose of 20 mg/kg administered perorally; type: functional; conditions: Canis lupus familiaris, route oral; in short: as §2
Canis familiaris [10] = experiment: Effective dose administarted intravenously required for 50 % inhibition of acid output in dogs; Value may range from 0.01-0.03; type: functional; conditions: Canis lupus familiaris, iv
Canis familiaris [11] = experiment: Effective dose administarted perorally required for 50 % inhibition of acid output in dogs; value may range from 0.7-10.9; type: functional; conditions: Canis lupus familiaris, po
Canis familiaris [12] = experiment: % Inhibition of acid output in dogs at a dose of 3.0 mg/kg administered intravenously; type: functional; conditions: Canis lupus familiaris, route intravenous; in short: as §2
[13] = pKa of urea component measured as proton lost reference pKa for the 3,4 diaminothiadiazole 1-oxide is ~11 in water; type: physicochemical; conditions: buffer; in short: as §3
Canis familiaris [14] = experiment: Effective dose administarted intravenously required for 50 % inhibition of acid output in dogs; value may range from 0.01-0.08; type: functional; conditions: Canis lupus familiaris, iv

Histamine H2 receptor, sequence (P47747 whole entry): as above

SMILES | Ki (Histamine H2 receptor) | inhibition in vivo at 5 mg/kg (Canis familiaris [1]) | inhibition in vivo at 10 mg/kg (Canis familiaris [4]) | inhibition in vivo at 0.03 mg/kg (Canis familiaris [5]) | pKa [6] | other results
CNC(=NC#N)Nc1cccc(-c2nc[nH]c2C)c1 | 39800 nM | 48% | – | – | – | –
C/N=C(\NC#N)Nc1ccccc1-c1[nH]cnc1C | – | 4% | – | – | – | -Log Ki [2]: inactive
CNc1n[s+]([O-])nc1Nc1cccc(-c2csc(N=C(N)N)n2)c1 (configuration not stated) | 398 nM | – | 21% | 85% | – | ED50 (Canis familiaris [3]): 0.017 mg/kg
CNC(=NCCSCc1csc(N=C(N)N)n1)NC#N [TIOTIDINE] | – | – | – | – | 7.1 | ED50 (Canis familiaris [7]): 0.12 mg/kg; ED50 (Canis familiaris [8]): 0.16 mg/kg
CN/C(=N\CCSCc1nc[nH]c1C)NC#N [CIMETIDINE] | – | – | – | – | 6.4 | ED50 (Canis familiaris [7]): 2.86 mg/kg
CN/C(=C\[N+](=O)[O-])Nc1cccc(-c2[nH]cnc2C)c1 | 15800 nM | 28% | – | – | – | inhibition in vivo at 20 mg/kg (Canis familiaris [9]): 54%
C/N=C(\NC#N)Nc1cccc(-c2csc(N=C(N)N)n2)c1 | 316 nM | – | 73% | 79% | 6.2 | ED50 (Canis familiaris [10]): 0.02 mg/kg; ED50 (Canis familiaris [11]): 2.81 mg/kg
CN/C(=C\[N+](=O)[O-])Nc1ccc(-c2csc(N=C(N)N)n2)cc1 | 31600 nM | – | – | – | 6.2 | inhibition in vivo at 3 mg/kg (Canis familiaris [12]): 55%; pKa [13]: 9.7
CN/C(=C/[N+](=O)[O-])Nc1cccc(-c2csc(N=C(N)N)n2)c1 | 200 nM | – | 70% | 59% | 6 | pKa [13]: 9.2
Cc1[nH]cnc1-c1cccc(Nc2n[s+]([O-])nc2N)c1 (configuration not stated) | 794 nM | 5% | – | – | – | inhibition in vivo at 20 mg/kg (Canis familiaris [9]): 1%
N=C(N)Nc1nc(-c2cccc(Nc3n[s+]([O-])nc3N)c2)cs1 (configuration not stated) | 316 nM | – | 31% | 58% | 6.2 | ED50 (Canis familiaris [14]): 0.02 mg/kg; pKa [13]: 8.9
C/N=C(\NC#N)Nc1ccc(-c2[nH]cnc2C)cc1 | – | 0% | – | – | – | -Log Ki [2]: inactive
